Measured values: ChEMBL document CHEMBL3272103, “Synthesis and central nervous system evaluation of some 5-alkoxy-3H-1,4-benzodiazepin-2(1H)-ones” (J Med Chem, 1977)

What was measured:
Mus musculus [1] = experiment: Anticonvulsant activity in ip dosed mouse assessed as inhibition of N-sulfamoylhexahydroazepine-induced seizure; assay type: functional
Method in brief: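 Mice dosed ip with test compound, then challenged with the convulsant N-sulfamoylhexahydroazepine; protection against seizures scored per a literature method. Ten animals per dose; ED50 derived in mg/kg ip.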

Mus musculus [2] = experiment: CNS depressant activity in mouse assessed as reduction in amphetamine-induced locomotor activity at 51.2 mg/kg, ip; assay type: functional; parameters: scale not given: the % may be the effect or the level left; details: route intraperitoneal
Method in brief: (§1)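 Locomotor activity of mice recorded in photocell activity cages after dl-amphetamine 4.0 mg/kg ip plus test compound ip at the stated dose. Five mice per group; result given as % change in activity.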

Mus musculus [3] = experiment: CNS depressant activity in ip dosed mouse assessed as reinduction of anesthesia measured as loss of righting reflex compound administered immediately post recovery from hexobarbital anesthesia; assay type: functional
[4] = Acute toxicity in ip dosed Wistar rat measured 2 hrs post dose; assay type: organism-based; details: in vivo
Mus musculus [5] = experiment: CNS depressant activity in ip dosed mouse assessed as ataxia; assay type: functional
Method in brief: (§2)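 Behavioral observation in ip-dosed mice per a modified literature method, scoring ataxia, docility or loss of righting reflex. Ten animals per dose; ED50 in mg/kg ip.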

Mus musculus [6] = experiment: CNS depressant activity in ip dosed mouse assessed as docility; assay type: functional; method in brief: as §2
Mus musculus [7] = experiment: CNS depressant activity in ip dosed mouse assessed as loss of righting reflex; assay type: functional; method in brief: as §2
Mus musculus [8] = experiment: CNS depressant activity in mouse assessed as reduction in amphetamine-induced locomotor activity at 150 mg/kg, ip; assay type: functional; parameters: scale not given: the % may be the effect or the level left; details: route intraperitoneal; method in brief: as §1
Mus musculus [9] = experiment: CNS depressant activity in ip dosed mouse assessed as induction of neurologic deficit by rotarod test; assay type: functional
Method in brief: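 Rotarod test per a literature method in ip-dosed mice; failure scored as neurological deficit. Ten animals per dose; ND50 in mg/kg ip.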

Mus musculus [10] = experiment: CNS depressant activity in mouse assessed as reduction in amphetamine-induced locomotor activity at 18.8 mg/kg, ip; assay type: functional; parameters: scale not given: the % may be the effect or the level left; details: route intraperitoneal; method in brief: as §1
Mus musculus [11] = experiment: CNS depressant activity in mouse assessed as reduction in amphetamine-induced locomotor activity at 50 mg/kg, ip; assay type: functional; parameters: scale not given: the % may be the effect or the level left; details: route intraperitoneal
Method in brief: (§3)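 Mice given test compound ip alongside dl-amphetamine 4.0 mg/kg ip; locomotor activity recorded in photocell activity cages, five mice per group; expressed as % change in activity.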

Mus musculus [12] = experiment: CNS depressant activity in mouse assessed as reduction in amphetamine-induced locomotor activity at 1.5 mg/kg, ip; assay type: functional; parameters: scale not given: the % may be the effect or the level left; details: route intraperitoneal; method in brief: as §3
Mus musculus [13] = experiment: CNS depressant activity in mouse assessed as reduction in amphetamine-induced locomotor activity at 100 mg/kg, ip; assay type: functional; parameters: scale not given: the % may be the effect or the level left; details: route intraperitoneal; method in brief: as §1
Mus musculus [14] = experiment: CNS depressant activity in mouse assessed as reduction in amphetamine-induced locomotor activity at 25.6 mg/kg, ip; assay type: functional; parameters: scale not given: the % may be the effect or the level left; details: route intraperitoneal; method in brief: as §1
Mus musculus [15] = experiment: CNS depressant activity in mouse assessed as reduction in amphetamine-induced locomotor activity at 75 mg/kg, ip; assay type: functional; parameters: scale not given: the % may be the effect or the level left; details: route intraperitoneal; method in brief: as §1

SMILES	ED50 (Mus musculus [1])	Activity (Mus musculus [2])	ED50 (Mus musculus [3])	LD50 at 2 h [4]	ED50 (Mus musculus [5])	ED50 (Mus musculus [6])	ED50 (Mus musculus [7])	Activity (Mus musculus [8])	ED50 (Mus musculus [9])	Activity (Mus musculus [10])	Activity (Mus musculus [11])	Activity (Mus musculus [12])	Activity (Mus musculus [13])	Activity (Mus musculus [14])	Activity (Mus musculus [15])
CN1C(=O)CNC(=O)c2cc([N+](=O)[O-])ccc21	> 102 mg/kg	51%	> 102 mg/kg												
CCOC1=NCC(=O)N(c2ccccc2)c2ccc(Cl)cc21	> 150 mg/kg		> 150 mg/kg	650 mg/kg	300 mg/kg	300 mg/kg	300 mg/kg	50%							
CN1C(=O)CN=C(OCC(Cl)Cl)c2cc(Cl)ccc21	128 mg/kg		143 mg/kg												
CCOC1=NCC(=O)N(C)c2ccc(C)cc21	> 102 mg/kg	44%	18.4 mg/kg	300 mg/kg	133 mg/kg	137 mg/kg	141 mg/kg		87.6 mg/kg						
CCOC1=NCC(=O)N(C)c2ccc(Cl)cc21	35.2 mg/kg		2.9 mg/kg	300 mg/kg	45.3 mg/kg	42.8 mg/kg	39.3 mg/kg		68.5 mg/kg	93%					
CN1C(=O)CNC(=O)c2ccc(Cl)cc21	> 102 mg/kg	30%	> 102 mg/kg												
CN1C(=O)CN=C(OCC(F)(F)F)c2cc(Cl)ccc21	> 102 mg/kg	48%	> 102 mg/kg												
CCOC1=NCC(=O)N(C)c2c1cc(Cl)cc2[N+](=O)[O-]	> 102 mg/kg	19%	> 102 mg/kg												
CN1C(=O)CN=C(Oc2ccccc2F)c2cc(Cl)ccc21	> 200 mg/kg	45%	> 200 mg/kg	650 mg/kg	240 mg/kg	240 mg/kg	428 mg/kg		146 mg/kg						
COC1=NCC(=O)N(C)c2ccc(Cl)cc21	> 50 mg/kg		16.5 mg/kg	> 200 mg/kg	68 mg/kg	59.3 mg/kg	300 mg/kg				50%				
CCOC1=NCC(=O)N(C)c2ccc([N+](=O)[O-])cc21	87.8 mg/kg	27%	9 mg/kg	600 mg/kg	42.5 mg/kg	11.3 mg/kg	37.5 mg/kg		15.8 mg/kg						
O=C1CN=C(c2ccccc2)c2cc([N+](=O)[O-])ccc2N1 [NITRAZEPAM]	1 mg/kg		0.8 mg/kg	733 mg/kg	1.5 mg/kg	1.5 mg/kg	1.5 mg/kg		0.5 mg/kg			50%			
CCCOC1=NCC(=O)N(C)c2ccc(Cl)cc21	38.2 mg/kg	50%	19.2 mg/kg	> 400 mg/kg	52.5 mg/kg	93.1 mg/kg	78.1 mg/kg								
CN1C(=O)CN=C(OCCBr)c2cc(Cl)ccc21	> 102 mg/kg		> 102 mg/kg												
C=CCOC1=NCC(=O)N(C)c2ccc(Cl)cc21	63.9 mg/kg	55%	54.4 mg/kg												
CN1C(=O)CNC(=O)c2cc(Cl)cc([N+](=O)[O-])c21	> 102 mg/kg	24%	> 102 mg/kg												
CN1C(=O)CNC(=O)c2cc(Cl)ccc21	> 100 mg/kg		39.4 mg/kg										75%		
C#CCOC1=NCC(=O)N(C)c2ccc(Cl)cc21	> 25 mg/kg		22.9 mg/kg	138 mg/kg	22.7 mg/kg	20.8 mg/kg	28.5 mg/kg							44%	
CC(OC1=NCC(=O)N(C)c2ccc(Cl)cc21)C(F)(F)F (configuration not stated)	100 mg/kg		> 200 mg/kg	300 mg/kg	250 mg/kg	130 mg/kg	288 mg/kg		123 mg/kg				73%		
Cc1ccc2c(c1)C(=O)NCC(=O)N2C	> 102 mg/kg	62%	> 102 mg/kg												
CCOC1=NCC(=O)N(CC)c2ccc(Cl)cc21	> 75 mg/kg		21.8 mg/kg	600 mg/kg	100 mg/kg	100 mg/kg	600 mg/kg								5%
CCOC1=NCC(=O)N(C)c2cc(Cl)ccc21	29.9 mg/kg	50%	38.4 mg/kg	600 mg/kg	67.7 mg/kg	56.5 mg/kg	74.4 mg/kg		61.8 mg/kg						
CN1C(=O)CN=C(Oc2ccccc2)c2cc(Cl)ccc21	50.1 mg/kg	68%	> 102 mg/kg												
Cc1cc(Cl)ccc1OC1=NCC(=O)N(C)c2ccc(Cl)cc21	> 102 mg/kg	36%	> 102 mg/kg												
CN1C(=O)CN=C(c2ccccc2)c2cc(Cl)ccc21 [DIAZEPAM]	1.1 mg/kg		1.6 mg/kg		21.9 mg/kg	4.1 mg/kg	8.9 mg/kg		5.2 mg/kg		8%				
